Reference: ChEMBL document CHEMBL4513216, “Probing the Open Global Health Chemical Diversity Library for Multistage-Active Starting Points for Next-Generation Antimalarials” (ACS Infect Dis, 2020)

experiment: Toxicity liver stage against HepG2, at 10uM; type: cell-based; set-up: test concentration 10 uM, cell line HepG2-A16-CD81EGFP; settings: human, HepG2-A16-CD81EGFP cells; read-out: INHIBITION
Summary of the method: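 Uninfected HepG2-A16-CD81EGFP cells, 3 × 10^3 per well, 1536-well, plated on prespotted compound at 10 μM final, parasite-free screening media added to match infected plates; puromycin 10 μM positive, DMSO 0.5% negative; run in parallel with 48 h PbLuc assay at 37 °C, 5% CO2; viability by CellTiter-Glo luminescence, normalized to controls.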

SMILES | cytotoxicity at 10 µM [%]
CCOC(=O)c1cnn(-c2cc(Oc3ccccc3)ncn2)c1N | 2.93
CN(Cc1ccc(F)cc1)Cc1nc(-c2cnccn2)no1 | 1.27
CCC(NC(=O)CN(C)Cc1ccc(C)o1)c1ccc(Br)cc1 (stereo unspecified) | 35.5
COc1ccc(O[C@H]2COCCN(C(=O)c3ccno3)C2)cc1 | -2.41
CC[C@H]1CN(S(C)(=O)=O)CC[C@H]1CC(=O)NCCSC | 3.45
Cc1occc(=O)c1OCC(=O)N1CCN(c2ccccc2)CC1 | -2.88
Cc1nc(C(=O)Nc2cccnc2)c(C(C)C)s1 | -2.36
CC(C)CNC(=O)C1CC(=O)N(c2n[nH]c3ccccc23)C1 (stereo unspecified) | -11.6
CCN1C(=O)CCC12CCCN(S(=O)(=O)c1cccc(C)c1)CC2 (stereo unspecified) | -4.54
CC(C)N1[C@@H](C(=O)NCC2CC2)C[C@@H]2CN(Cc3ccco3)C[C@@H]21 | 3.41
O=C(c1ccno1)N1CC2(CCC(C(=O)N3CCCC3)O2)C1 (stereo unspecified) | -157
COCC1c2nnn(CC3CC3)c2CCN1C(=O)c1cc(C)[nH]c1C (stereo unspecified) | -140
COCCNC(=O)C1CN(C(N)=O)Cc2ccnn2C1 (stereo unspecified) | 0.0039
Cc1noc(C)c1CN1CC2(CCN(C(=O)c3cc[nH]n3)C2)CC1=O (stereo unspecified) | 12.2
Cc1nc(CN2CCO[C@H]3CN(C(=O)c4ccncc4)C[C@H]32)cs1 | -146
O=C(O)C1CCN(C(=O)CCn2ccc3cc(Br)ccc32)CC1 | 15.5
CN1CCN(C(=O)c2cc(-c3cccs3)cs2)CC1 | 3.51
CNC(=O)CCc1cc(C2CCCCN2C)nc(C)n1 (stereo unspecified) | -0.956
CN(CCn1cncc1-c1cnc(N2CCOCC2)nc1)C1CCCC1 | 7.25
CO[C@@H]1CCC[C@@H](N(C)C(=O)c2cn3cc(C)ccc3n2)[C@H]1O | 0.829
CC(C)CCNC(=O)C1CCCN1C(=O)Nc1cccc(F)c1 (stereo unspecified) | -1.04
C[C@]1(O)CCN(Cc2ncccc2F)C[C@@H]1Oc1ccccc1 | -21.4
Cc1cc2c(=O)n3c(nc2s1)CCN(C(=O)c1cnn(C)c1)CC3 | -1.94

SMILES | cytotoxicity at 10 µM [%]
CC(c1ccco1)N(C(=O)c1cccc(C#N)c1)C1CC1 (stereo unspecified) | 1.18
CC(OCc1ccccc1)C(=O)NC1CCN(CC(N)=O)CC1 (stereo unspecified) | -3.45
Cc1nc2cc(F)ccc2cc1C(=O)N1CCN(CC(C)O)CC1 (stereo unspecified) | 2.49
Cc1nc(C)c(C(=O)N2CCc3ccc(F)cc3C2C)o1 (stereo unspecified) | -1.65
Cc1nc(C)n(CC2CCCN2c2ncnc3sc(C)c(C)c23)n1 (stereo unspecified) | 21.4
CCCN(CC(=O)NC)C(=O)c1ccc(-c2nc(C)cs2)cc1 | -20.8
Cn1cc(N2CCN(c3ccc(C#N)c(Cl)c3)CC2=O)cn1 | -3.81
O=c1[nH]c(C2CCOC2)nc2cc(F)c(F)cc12 (stereo unspecified) | 9.66
Cn1cc(C2(C)CN(c3ncccc3C#N)CCO2)cn1 (stereo unspecified) | 4.48
CCCS(=O)(=O)N1CCC(NCc2c(C)nn(C)c2OC)CC1 | 7.01
CC(=O)c1c(F)cccc1NC1CCN(S(=O)(=O)C2CC2)CC1 | 12.5
CN1CCN(C(=O)NCCNc2ncccn2)Cc2ccccc21 | -4.47
CC(NC(=O)NCCCn1cccn1)c1ccccn1 (stereo unspecified) | -11.5
O=C(CCNS(=O)(=O)c1ccc(Cl)cc1)NCc1ccoc1 | -11.8
CN(Cc1nnc(C2CC2)n1C)C1CCN(Cc2ccccc2)C1 (stereo unspecified) | -4.45
O=C(Cc1cccc(Cl)c1)Nc1cnccc1SCCCO | -7.04
CCN(Cc1nc2c(cnn2C)c(=O)[nH]1)c1ccccc1C | 2.78
O=C(NCc1ccncc1)N1CCSCC1CCO (stereo unspecified) | 2.3
CN(Cc1ccncc1)C(=O)c1ccc(F)c(NS(C)(=O)=O)c1 | -0.453
Cc1nnc(C(C)N(C)Cc2c(C)nn(-c3ccccc3)c2C)o1 (stereo unspecified) | -4.73
CN(C(=O)CNC(=O)CC(C)(C)C)C1CCN(c2ccccn2)CC1 | 13.9
O=C(C[S+]([O-])Cc1c(F)cccc1Cl)N1CCc2sccc2C1 (stereo unspecified) | -0.784
Cn1cc(C(C)(O)CNC(=O)c2ccc(Br)s2)cn1 (stereo unspecified) | -52.7

SMILES | cytotoxicity at 10 µM [%]
N#Cc1cc(N2CCC(CS(N)(=O)=O)CC2)nc2ccccc12 | -6.03
COCCN(c1ccncc1)S(=O)(=O)c1cc(C)c(F)cc1F | -6.54
COc1c(CNC(C)C(=O)NC2CCCC2)c(C(C)C)nn1C (stereo unspecified) | -1.08
CCS(=O)(=O)CC(=O)Nc1cccc2c1CN(CC(C)C)C2 | 2.25
COc1ccc(CN(C)CC(=O)Nc2ccc3[nH]c(=O)[nH]c3c2)cc1F | 5.97
Cc1oc(-c2cccs2)nc1C(=O)N(C)C1(C#N)CCC1 | 5.09
CC(O)CN1CCC(CN(C)Cc2ccc(C#N)cc2F)CC1 (stereo unspecified) | -1.87
CCc1ccc(NC(=O)C(C)N2CCN(Cc3ncc[nH]3)CC2)cc1 (stereo unspecified) | -7.83
Cc1[nH]ncc1C(=O)NCC(CO)Cc1ccc(Cl)cc1 (stereo unspecified) | -0.0785
CC(C)CNc1nnc(SC(C(=O)NCc2cccnc2)C(C)C)s1 (stereo unspecified) | -5.9
CC(C)(C)C(O)CN1CCN(CCOCC(F)(F)F)CC1 (stereo unspecified) | -2.02
Cc1ccc(C)n1-c1c(C(=O)NCC(C)N(C)C)cnn1C (stereo unspecified) | 15.9
c1csc(N2CCN(Cc3nnnn3C3CC3)CC2)n1 | 8.96
CCN(C)CC1CCN(C(=O)Nc2ccc(-c3cc[nH]n3)cc2)C1 (stereo unspecified) | -6.25
O=S(=O)(NCCc1c[nH]c2ccc(F)cc12)C1CCOCC1 | 4.13
COc1ccc(OC)c(CNc2nnc(C(C)(C)C)o2)c1 | -6.1
COc1ccccc1N(C)Cc1nc2c(cnn2C)c(=O)[nH]1 | -8.48
CC(Cn1cccn1)NCc1csc(-c2ccc3c(c2)OCO3)n1 (stereo unspecified) | -26
O=C(Nc1ccc(N2CCCC2)nc1)N1CCc2sccc2C1 | -16.6
c1ccc2c(N3CCCCC3Cn3cncn3)ncnc2c1 (stereo unspecified) | 4.16
CC(C)(C)c1nnc(CN2CCN(S(C)(=O)=O)CC2)o1 | -4.32
Cc1c(CC(=O)N2CCN(CC(F)(F)F)CC2)nnn1-c1ccccc1 | -14.8
CC1CCN(CCNC(=O)c2ccccc2N2CCOCC2)CC1 | -6.05

SMILES | cytotoxicity at 10 µM [%]
CCc1nc(C)sc1CN1CC[C@@](O)(C2CCOCC2)[C@H](C)C1 | 1.71
Cc1nn(C)c2nc(N3CCCCC3c3ccc(F)cc3)sc12 (stereo unspecified) | -7.88
CSCCC(=O)N1CCCCC1CCn1cccn1 (stereo unspecified) | -1.94
CN(C)C(Cn1ccnc1-c1nccn1C)c1ccccc1Cl (stereo unspecified) | -0.0184
CN(Cc1cc(C(C)(C)C)n[nH]1)C(=O)c1cn2ccsc2n1 | -12.6
Cc1ccc(C2(O)CCN(C(=O)c3sccc3S(N)(=O)=O)CC2)nc1 | -3.3
COc1nc2c(cc1C(=O)N(C)Cc1noc3c1CCCC3)CCC2 | 0.224
Cc1nc(C(C)Nc2ncnc3c2CCNCC3)c(C)s1 (stereo unspecified) | -6.64
COc1ccc2c(C)c(C(=O)N3CCC(NC(C)=O)C3)oc2c1 (stereo unspecified) | 7.72
CCn1ccnc1CN(C)C1CCCN(Cc2ccccc2F)C1 (stereo unspecified) | 4.77
CC(C)N1CC(C(=O)N2CCC(Oc3ccccc3Cl)CC2)CC1=O (stereo unspecified) | -3.21
CCN1CCC2(CCC1=O)CN(C1CCOCC1)CCN2C (stereo unspecified) | -1.14
Cc1nn(C)cc1Cn1c(=O)c(C)nc2ccccc21 | -1.21
COc1ccc(C(=O)N2CCC(C3CCN(c4ncccn4)CC3)C2)o1 (stereo unspecified) | -12.5
Cc1nc[nH]c1-c1nnc(SCC(=O)O)n1-c1ccccc1C(F)(F)F | 0.0448
CCNc1nc(C)c(C(=O)N2CCN(c3ncccc3C)CC2)s1 | 3.77
CCN1CCCC1CNC(=O)c1cc(COc2ccccc2F)[nH]n1 (stereo unspecified) | -4.17
CC(C)c1ccc(OCC(=O)N(C)C)cc1 | -2.82
CN(C)c1ccc(CCNC(=O)C2CCC(=O)N(C3CCCC3)C2)cc1 (stereo unspecified) | 20.8
Cc1ccc([C@@H]2CN(S(=O)(=O)N(C)C)C[C@H]2N(C)C)cc1 | 2.47
Cc1nc(CN2CCCC(N(C)CCCc3ccccc3)C2)no1 (stereo unspecified) | -0.704
O=C(NC1CC1)N1CCN(c2cnccn2)CC1 | -7.39
CN(C)CC(=O)N1CCN(CC(O)c2ccc(F)cc2)CC1 (stereo unspecified) | -9.11

SMILES | cytotoxicity at 10 µM [%]
Clc1snnc1CN1CCCC1Cn1cncn1 (stereo unspecified) | -20.7
Cc1cc(C)n(C2CCCN(C(=O)CCOc3ccccc3F)C2)n1 (stereo unspecified) | -6.19
COc1cc(S(=O)(=O)N2CCc3ccc(Cl)cc32)cc(C(=O)O)c1OC | -1.34
CCn1cnnc1CNC(=O)N1CCC(CN2CCOCC2)CC1 | -7
CC(Cc1cccc(Cl)c1)NC(=O)Nc1cnn(CC(N)=O)c1 (stereo unspecified) | -15
Cc1ccc(-c2nc(CC(=O)N3CCN(c4cnccn4)CC3)cs2)o1 | -13
CCc1nc(CN2CCCN(CC(O)c3ccccc3)CC2)no1 (stereo unspecified) | -14
CC(NC(=O)NCCCN(C(C)C)S(C)(=O)=O)c1ccncc1 (stereo unspecified) | -14.9
O=C(CCC1CCCO1)NS(=O)(=O)c1ccc(Cl)cc1 (stereo unspecified) | -9.36
c1ccc(CN2CCNCC(Cc3cnccn3)C2)cc1 (stereo unspecified) | -8.65
CS(=O)(=O)N1CCC2(CCCN(Cc3ccccn3)C2)C1 (stereo unspecified) | -148
O=C(C[C@@H]1COC[C@H]2CN(Cc3cccnc3)C[C@@H]12)N1CCCC1 | -128
Cc1cccc(N2CCc3ncnc(C4CC4)c3CC2)n1 | -148
c1cc(CN2CCN3C[C@H](Oc4cncnc4)C[C@H]3C2)ccn1 | -108
Cc1nc(CN2CCOCC3(CCN(c4cnccn4)CC3)C2)cs1 | 7.37
COCc1nn(C(C)C)c2c1CCN(Cc1nccs1)C2 | 8.42
O=C(c1ccccc1)N1CCOC2(CCN(Cc3cccs3)CC2)C1 | 0.64
CC[C@@H]1N(Cc2ccoc2)CCC[C@]12CCC(=O)N2CCOC | 11
O=C([C@@H]1COC[C@H]2CN(c3ccncn3)C[C@H]21)N1CCCCO1 | -132
